Published values of several laboratories.
EIF2AK4 S808G C-terminal kinase domain: eIF-2-alpha kinase GCN2, C-terminal kinase domain (EIF2AK4, Homo sapiens, UniProt Q9P2K8, S808G)
EIF2AK4: eIF-2-alpha kinase GCN2 (EIF2AK4, Homo sapiens, UniProt Q9P2K8)
EIF2AK4 S808G: eIF-2-alpha kinase GCN2 (EIF2AK4, Homo sapiens, UniProt Q9P2K8, S808G)

| SMILES | target | assay | system | conditions | endpoint | value |
| --- | --- | --- | --- | --- | --- | --- |
| COc1ccc2cc(OCC3(C(=O)O)CN(C(=O)c4ccc(F)cc4)C3)ccc2c1 | EIF2AK4 S808G C-terminal kinase domain | cell-free assay, competition with immobilised ligand | – | 1 µM | remaining binding | 100% |
| COc1cc(Cl)c(C(=O)N[C@@H](CN[C@H]2CC[C@@H](N)CC2)Cc2ccc(C#N)cc2)cc1-c1ccc(CN[C@H](C)c2ccc(C)cc2)o1 | EIF2AK4 | enzyme activity, inhibitor | – | 1 µM | remaining activity | 102% |
| Cc1cnc(NC2CCOCC2)nc1-n1cnc(C(=O)NC(CN)c2cc(F)cc(Cl)c2)c1 (stereo not shown) | EIF2AK4 | enzyme activity, inhibitor, radiometric | – | 1 µM | remaining activity | 82% |
| Nc1ncnc2occ(-c3ccc(NC(=O)Nc4cc(C(F)(F)F)ccc4F)cc3)c12 | EIF2AK4 S808G C-terminal kinase domain | cell-free assay, inhibitor | – | 20 µM | remaining signal | 3.6% |
| CC(=O)Nc1c(C(C)=O)c(=O)n(C)c2nc(-c3ccc(Cl)cc3Cl)c(-c3ccc(Cl)cc3)cc12 | EIF2AK4 S808G | binding, competition with immobilised ligand | – | 1 µM | remaining binding | 48% |
| Cc1ccc(NC(=O)c2ccc(C)c(C(F)(F)F)c2)cc1C#Cc1nn(C2CCC(O)CC2)c2ncnc(N)c12 (stereo not shown) | EIF2AK4 | cell-free assay | – | 10 µM | remaining signal | 50% |
| Cc1cc(NC(=O)c2cccc3cc(-c4cccc5[nH]nc(N)c45)ccc23)ccc1F | EIF2AK4 | enzyme activity, inhibitor | – | 0.1 µM | activity vs control | 92% |
| Cc1ccc(C(=O)Nc2ccc(CN3CCN(C)CC3)c(C(F)(F)F)c2)cc1C#Cc1cnc2cccnn12 | EIF2AK4 S808G | enzyme activity, inhibitor | – | 23.5 nM | remaining activity | 85% |
| CNc1cc(Oc2cc(C(=O)Nc3cc(N4CCN(C)CC4)cc(C(F)(F)F)c3)ccc2C)ncn1 | EIF2AK4 | target engagement in cells, inhibitor, chemoproteomics | Huh-7 | 1 µM | inhibition | 37% |
| CN1CC(Oc2cnc(C#N)cc2-c2ccn3nc(NC(=O)C4CC4)cc3c2)C1 | EIF2AK4 | enzyme activity, inhibitor | – | 1 µM | inhibition | 15% |
